Assay results taken from ChEMBL document CHEMBL5038617, “1,2,4-Triazole-3-thione compounds with a 4-ethyl alkyl/aryl sulfide substituent are broad-spectrum metallo-β-lactamase inhibitors with re-sensitization activity” (Eur J Med Chem, 2021).

Tests used:
[1] = Inhibition of bacterial New Delhi metallo-beta-lactamase 1 (unknown origin) assessed as substrate hydrolysis using meropenem as substrate by UV-visible spectrometry analysis; design: species or system Bacteria
Outline: (§1)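 Purified MBL enzyme at 1–70 nM final, in 50 mM HEPES pH 7.5 at 30 °C with 0.5% DMSO. Reporter substrate 150 µM imipenem or meropenem; hydrolysis read at 300 nm. […] Ki measured when inhibition exceeded 75%, by competitive-model v0/vi vs [I] slope or Dixon plot. Some runs used 10 min enzyme–inhibitor preincubation. Triplicate.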

[2] = Inhibition of bacterial Metallo-beta-lactamase VIM-2 (unknown origin) assessed as substrate hydrolysis using meropenem as substrate by UV-visible spectrometry analysis; design: species or system Bacteria; outline: as §1
[3] = tested on: Klebsiella pneumoniae; assay: Synergistic antibacterial activity against Klebsiella pneumonia 7023 clinical isolate strain producing Metallo-beta-lactamase VIM-1 assessed as meropenem MIC in presence of meropenem incubated for 24 hrs by broth microdilution method; assay type: functional
Outline: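 CLSI broth microdilution in Mueller-Hinton broth with 5 × 10^4 CFU/well. Meropenem two-fold serial dilutions tested with and without inhibitor fixed at 32 µg/mL, inhibitor added before antibiotic. DMSO ≤1%. […] Growth controls included. Triplicate.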

[4] = tested on: Klebsiella pneumoniae; assay: Synergistic antibacterial activity against Klebsiella pneumonia VA 416/02 clinical isolate strain producing Metallo-beta-lactamase VIM-4 assessed as meropenem MIC in presence of meropenem incubated for 24 hrs by broth microdilution method; conditions: VA 416/02, 24 h
[5] = Inhibition of bacterial Metallo-beta-lactamase VIM-4 (unknown origin) assessed as substrate hydrolysis using meropenem as substrate by UV-visible spectrometry analysis; design: species or system Bacteria; outline: as §1
[6] = Inhibition of bacterial Metallo-beta-lactamase IMP-1 (unknown origin) assessed as substrate hydrolysis using meropenem as substrate by UV-visible spectrometry analysis; design: species or system Bacteria; outline: as §1
[7] = Inhibition of bacterial Metallo-beta-lactamase VIM-1 (unknown origin) assessed as substrate hydrolysis using meropenem as substrate by UV-visible spectrometry analysis; design: species or system Bacteria; outline: as §1
[8] = tested on: Bacteria; assay: Inhibition of bacterial New Delhi metallo-beta-lactamase 1 (unknown origin) assessed as substrate hydrolysis at 100 uM using meropenem as substrate by UV-visible spectrometry analysis; outline: as §1
[9] = tested on: Bacteria; assay: Inhibition of bacterial Metallo-beta-lactamase IMP-1 (unknown origin) assessed as substrate hydrolysis at 100 uM using meropenem as substrate by UV-visible spectrometry analysis; outline: as §1
[10] = tested on: Bacteria; assay: Inhibition of bacterial Metallo-beta-lactamase VIM-2 (unknown origin) assessed as substrate hydrolysis at 100 uM using meropenem as substrate by UV-visible spectrometry analysis; outline: as §1
[11] = tested on: HeLa; assay: Cytotoxicity against human HeLa cells assessed as LDH release measured after 24 hrs by CytoTox96 nonradioactive assay; assay type: functional, cell-based
Outline: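 HeLa cells (20,000/well) incubated 24 h at 37 °C, 5% CO2 in DMEM with 10% FBS, 4.5 mg/mL glucose and 2 mM L-glutamine, with compound up to 250 µM. LDH release measured. Medium-only control and Triton X-100 maximum-release control included. % cytotoxicity = 100 × sample/maximum release. IC50 taken as 50% cytotoxicity.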

[12] = Cytotoxicity against human PBMC cells assessed as cell viability measured after 24 hrs by flowcytometry method; assay type: toxicity, cell-based; conditions: for IC50 at 24 h: human, PBMC cells
Outline: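 PBMC from four individual donors were isolated by density centrifugation, frozen, thawed and resuspended at 1.10e6/mL in RPMI with 10% FBS. Compound added from 20 mM DMSO stock by serial dilution in RPMI; final concentrations 500–7.8 µM, in duplicate. After 24 h, live cells counted by flow cytometry using FSC/SSC gating. IC50 calculated for each donor.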

[13] = tested on: Bacteria; assay: Inhibition of bacterial Metallo-beta-lactamase VIM-4 (unknown origin) assessed as substrate hydrolysis at 25 uM using meropenem as substrate by UV-visible spectrometry analysis; outline: as §1
[14] = tested on: Bacteria; assay: Inhibition of bacterial Metallo-beta-lactamase VIM-1 (unknown origin) assessed as substrate hydrolysis at 25 uM using meropenem as substrate by UV-visible spectrometry analysis; outline: as §1
[15] = tested on: A549; assay: Cytotoxicity against human A549 cells assessed as cell viability measured after 48 hrs by RealTime-glo MT assay; assay type: functional, cell-based; conditions: A549, 48 h
Outline: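 A549 cells incubated up to 48 h in DMEM with varying compound concentrations. Viable cell number read by bioluminescent real-time viability assay (NanoLuc luciferase with cell-permeant prosubstrate). Viability expressed relative to DMSO-only control culture, and IC50 derived.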

[16] = tested on: Bacteria; assay: Inhibition of bacterial Metallo-beta-lactamase VIM-1 (unknown origin) assessed as substrate hydrolysis at 100 uM using meropenem as substrate by UV-visible spectrometry analysis; outline: as §1
[17] = tested on: Bacteria; assay: Inhibition of bacterial Metallo-beta-lactamase VIM-4 (unknown origin) assessed as substrate hydrolysis at 100 uM using meropenem as substrate by UV-visible spectrometry analysis; outline: as §1
[18] = tested on: Bacteria; assay: Inhibition of bacterial Metallo-beta-lactamase VIM-2 (unknown origin) assessed as substrate hydrolysis at 25 uM using meropenem as substrate by UV-visible spectrometry analysis; outline: as §1
[19] = tested on: Bacteria; assay: Inhibition of bacterial Metallo-beta-lactamase IMP-1 (unknown origin) assessed as substrate hydrolysis at 25 uM using meropenem as substrate by UV-visible spectrometry analysis; outline: as §1

| Ki [1] | Ki [2] | MIC [3] | MIC [4] | Ki [5] | Ki [6] | Ki [7] | inhibition [8] | inhibition [9] | Compound | other results |
| --- | --- | --- | --- | --- | --- | --- | --- | --- | --- | --- |
| 11000 nM | 1570 nM | 1 µg/mL | 1 µg/mL | 540 nM | 3350 nM | 1260 nM | – | – | S=c1[nH]nc(-c2ccccc2)n1CCSc1ccccc1 | – |
| – | – | – | – | – | – | – | < 30% | 35% | S=c1[nH]nc(-c2ccccc2-c2ccccc2)n1CCSCc1ccccc1 | inhibition [10]: < 30% |
| 11900 nM | 280 nM | 1 µg/mL | 2 µg/mL | 320 nM | 12100 nM | 590 nM | – | – | Fc1ccccc1CSCCn1c(-c2ccccc2)n[nH]c1=S | IC50 [11]: 165000 nM; IC50 at 24 h [12]: 175000 nM |
| 15100 nM | 830 nM | 8 µg/mL | 2 µg/mL | 1110 nM | 9660 nM | 2220 nM | – | – | Fc1ccc(CSCCn2c(-c3ccccc3)n[nH]c2=S)cc1 | – |
| – | – | – | – | – | – | – | < 30% | 60% | S=c1[nH]nc(-c2ccc(-c3ccccc3)cc2)n1CCSCc1ccccc1 | inhibition [13]: < 15%; inhibition [14]: < 15%; inhibition [10]: < 30% |
| 12000 nM | 940 nM | 2 µg/mL | 1 µg/mL | 1180 nM | 8670 nM | 1330 nM | – | – | Fc1ccc(CSCCn2c(-c3ccccc3)n[nH]c2=S)c(F)c1 | – |
| 11900 nM | 210 nM | 1 µg/mL | 4 µg/mL | 250 nM | – | 580 nM | – | 62% | O=[N+]([O-])c1ccc(O)c(CSCCn2c(-c3ccccc3)n[nH]c2=S)c1 | IC50 [11]: > 250000 nM; IC50 [15]: 125000 nM; IC50 at 24 h [12]: > 500000 nM |
| 21100 nM | 1760 nM | 2 µg/mL | 1 µg/mL | 430 nM | 17700 nM | 460 nM | – | – | S=c1[nH]nc(-c2ccccc2)n1CCSCCc1ccccc1 | – |
| – | 190 nM | 4 µg/mL | 2 µg/mL | 210 nM | – | 1650 nM | 40% | 30% | O=C(O)C(SCCn1c(-c2ccccc2)n[nH]c1=S)c1ccccc1 (stereo not drawn) | – |
| 13000 nM | 800 nM | 4 µg/mL | 2 µg/mL | 500 nM | 44000 nM | 400 nM | – | – | Cc1ccccc1-c1n[nH]c(=S)n1CCSCc1ccccc1 | IC50 [11]: 121000 nM |
| – | – | – | – | – | – | – | < 30% | 32% | S=c1[nH]nc(-c2ccccc2)n1CCSc1nc(-c2ccccc2)n[nH]1 | inhibition [16]: < 30%; inhibition [17]: 52%; inhibition [10]: 44% |
| – | – | 2 µg/mL | 2 µg/mL | 2950 nM | – | 2170 nM | < 30% | < 30% | Cc1nnc(SCCn2c(-c3ccccc3)n[nH]c2=S)s1 | inhibition [10]: 56% |
| 12900 nM | – | – | – | – | – | – | – | < 30% | FC(F)(F)c1cc(SCCn2c(-c3ccccc3)n[nH]c2=S)c2ccccc2n1 | inhibition [16]: 37%; inhibition [17]: < 30%; inhibition [10]: < 30% |
| – | 1350 nM | 2 µg/mL | 1 µg/mL | 4850 nM | – | 2980 nM | 42% | 46% | S=c1[nH]nc(-c2ccccc2)n1CCCSc1ccccc1 | – |
| – | 1650 nM | 2 µg/mL | 2 µg/mL | 600 nM | – | 180 nM | 46% | 63% | COc1ccc(O)c(-c2n[nH]c(=S)n2CCSCc2ccccc2)c1 | – |
| – | 1000 nM | 8 µg/mL | 16 µg/mL | 250 nM | – | 480 nM | < 30% | < 30% | S=c1[nH]nc(-c2ccccc2)n1CCSc1cccc2ccccc12 | – |
| 11100 nM | 1290 nM | 2 µg/mL | 1 µg/mL | 880 nM | 3630 nM | 430 nM | – | – | O=[N+]([O-])c1ccc(CSCCn2c(-c3ccccc3)n[nH]c2=S)cc1 | – |
| – | – | – | – | – | – | – | < 30% | 47% | S=c1[nH]nc(-c2ccccc2)n1CCSc1nc2ccccc2s1 | inhibition [16]: < 30%; inhibition [17]: 44%; inhibition [10]: 30% |
| – | – | – | – | – | – | – | < 30% | 70% | S=c1[nH]nc(Cc2ccc3ccccc3c2)n1CCSCc1ccccc1 | inhibition [13]: 23%; inhibition [14]: < 15%; inhibition [10]: < 30% |
| 16300 nM | 1150 nM | 4 µg/mL | 2 µg/mL | 410 nM | 22200 nM | 470 nM | – | – | Nc1ccccc1SCCn1c(-c2ccccc2)n[nH]c1=S | – |
| – | – | – | – | 1040 nM | – | 2240 nM | < 30% | 60% | S=c1[nH]nc(-c2ccc(OCc3ccccc3)cc2)n1CCSCc1ccccc1 | inhibition [10]: < 30% |
| 20300 nM | 370 nM | 4 µg/mL | 2 µg/mL | 210 nM | – | 1390 nM | – | 56% | O=C(O)C(CSCCn1c(-c2cccc(-c3ccccc3)c2)n[nH]c1=S)c1ccccc1 (stereo not drawn) | – |
| 13200 nM | 570 nM | 2 µg/mL | 1 µg/mL | 560 nM | 19000 nM | 480 nM | – | 72% | O=[N+]([O-])c1ccccc1CSCCn1c(-c2ccccc2)n[nH]c1=S | – |
| – | 3160 nM | 4 µg/mL | 2 µg/mL | 2060 nM | – | 1020 nM | 33% | 42% | S=c1[nH]nc(-c2ccccc2)n1CCOCc1ccccc1 | – |
| 6000 nM | 600 nM | 2 µg/mL | 4 µg/mL | 220 nM | 35000 nM | 480 nM | – | – | O=C(O)C(CSCCn1c(-c2ccccc2)n[nH]c1=S)c1ccccc1 (stereo not drawn) | IC50 [11]: > 250000 nM |
| – | – | 16 µg/mL | 16 µg/mL | 890 nM | – | – | < 30% | – | S=c1[nH]nc(-c2cccc(-c3ccccc3)c2)n1CCSCc1ccccc1 | inhibition [18]: < 15%; inhibition [19]: 21% |
| – | 810 nM | 2 µg/mL | 4 µg/mL | 710 nM | – | 2360 nM | 40% | < 30% | O=C(O)CSCCn1c(-c2ccccc2)n[nH]c1=S | – |
| – | 1910 nM | 2 µg/mL | 1 µg/mL | 1980 nM | – | 1990 nM | 59% | 67% | O=C(O)CCSCCn1c(-c2ccccc2)n[nH]c1=S | – |
| 28000 nM | 340 nM | 2 µg/mL | 1 µg/mL | 250 nM | 9040 nM | 230 nM | 75% | – | Cn1cccc1-c1n[nH]c(=S)n1CCSCc1ccccc1 | IC50 [11]: > 250000 nM; IC50 [15]: > 250000 nM; IC50 ([12]; pbmc): Non-Toxic |
